Kir21 block – inhibitors of mouse Kir2.1 inward-rectifier potassium channel; HEK293-Kir2.1, FluxOR thallium flux fluorescence; stronger effect = lower value; B-score at 10 µM; 310,000 compounds, 0.85% hits;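 active = fluorescence ratio B-score at or below minus 3 SD of library scores, with starting-brightness B-score within 2 SD, cut at about -4.2 in these data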;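 also: channel flux triggered by added potassium and thallium sulfate stimulus; B-score of peak minus minimum fluorescence over baseline after thallium stimulus; more negative B-score means stronger Kir2.1 block with less thallium influx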
KCNQ1 pot – human KCNQ1 channel potentiation or activation | AID 2648 | P51787 | CHO-K1 KCNQ1, thallium flux FluxOR fluorescence; stronger effect = higher value | 310,000 compounds, 0.35% hits | B-score at 10 µM;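 active = fluorescence ratio B-score, a plate-corrected score, at least three library SD, with initial intensity B-score within 5 SD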
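Doses: Single concentration per compound, DMSO matched to controls | Test system: KCNQ1-transfected CHO-K1 cells | Timing: 90 min dye loading and 20 min compound exposure, both at room temperature | Measured by: Kinetic FluxOR thallium fluorescence, 10-s 1-Hz baseline, 110-s post-stimulus read | Medium: Assay buffer with matched DMSO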
hERG protect – compounds protecting human hERG from proarrhythmic drug block; CHO-hERG, FluxOR thallium flux, dofetilide IC70 present; 310,000 compounds, 0.51% hits; activation (rescue from dofetilide block), less the hit threshold, % at 10 µM; Q12809;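 active = activation above the mean of controls blocked by dofetilide plus 5 SD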;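 also: thallium influx through hERG after potassium depolarization seen as dye fluorescence rise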
KCNK3 inh – human KCNK3 channel inhibition, primary screen. AID 602410. B-score at 10 µM. 340,000 compounds, 0.84% hits. CHO-KCNK3 thallium flux, FluxOR fluorescence; stronger effect = lower value;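 active = B-score under library mean minus 4 SD, starting fluorescence ratio at most library mean plus 5 SD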;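 also: more negative B-score means stronger inhibition of thallium flux through KCNK3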
KCNK9 block – blocks the human KCNK9 two-pore domain potassium channel. Q9NPC2. HEK293 KCNK9, FluxOR thallium flux fluorescence; stronger effect = lower value. B-score at 10 µM. 310,000 compounds, 1.2% hits. AID 488922;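 active = ratio B-score over 3 SD below the library mean, with starting fluorescence within 5 SD of its mean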;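 also: negative B-score means less thallium flux so channel inhibition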
Target sequence (Q9NPC2 whole entry, looked up, the tested form may be a part): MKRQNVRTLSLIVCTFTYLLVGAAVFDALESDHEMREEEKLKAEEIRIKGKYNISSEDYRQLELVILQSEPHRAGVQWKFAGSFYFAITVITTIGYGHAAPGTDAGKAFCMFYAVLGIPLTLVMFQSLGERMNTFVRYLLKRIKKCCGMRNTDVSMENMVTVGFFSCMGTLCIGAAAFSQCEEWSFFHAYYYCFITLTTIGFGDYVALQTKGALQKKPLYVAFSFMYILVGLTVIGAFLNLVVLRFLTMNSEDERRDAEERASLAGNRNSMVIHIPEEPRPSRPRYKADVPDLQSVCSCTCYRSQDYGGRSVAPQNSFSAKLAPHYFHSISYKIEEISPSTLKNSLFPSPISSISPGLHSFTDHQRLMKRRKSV
KCNQ1 block – human KCNQ1 channel inhibition; CHO-K1 KCNQ1, FluxOR thallium flux fluorescence; stronger effect = higher value; 310,000 compounds, 1.3% hits; B-score at 10 µM;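 active = compounds whose thallium flux B-score, printed positive for inhibition, exceeds three library SD while starting fluorescence stays within three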;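 also: channel opened by potassium depolarization with thallium stimulus after 20 min compound exposure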
KCNK3 inh conf – human KCNK3 channel inhibition, confirmation assay; shares compounds with KCNK3 inh; CHO-KCNK3 thallium flux, FluxOR fluorescence; 0% buffer, 100% carvedilol maximal block; ratio percent of control, % at 10 µM; 2,400 compounds, 99% hits; AID 651638;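 active = ratio percent of control, averaged over triplicates, above buffer control mean plus 5 SD, cut at about 64% in these data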;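 also: ratio is the fluorescence rise from min to max over baseline after thallium stimulus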
KCNK3 noninduced – activity in cells without induced KCNK3 expression; shares compounds with KCNK3 inh; non-induced KCNK3 parental cells, FluxOR thallium flux; stronger effect = lower value; thallium flux ratio (lower = more inhibition) at 10 µM; 2,400 compounds, 40% hits; AID 651747;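 active = thallium flux ratio, averaged over three wells, more than 5 SD below the buffer control mean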;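 also: host cells are CHO cells without KCNK3 induction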
Each line names hits and unclear results; the compound was inactive in the other large screens (follow-up assays come after a bar, where shown). Rows were chosen to be rich in hits. Some 3.7% of all compounds tested hit in one or more screens of this group.

CN(NS(=O)(=O)c1ccccc1)C(=O)c1ccccc1	none (no result: Kir21 block, KCNQ1 pot, hERG protect, KCNK9 block, KCNQ1 block)
CC1=C(C(=O)OC2CCCCCC2)C(c2ccc(C)o2)C2=C(CCCC2=O)N1 (stereo unspecified)	none
CCN(CC)c1nc(-c2ccc(C(=O)NN)cc2)nc(-c2ccc(C(=O)NN)cc2)n1	KCNK3 inh -8.8 | KCNK3 inh conf 52 | KCNK3 noninduced inactive
COc1ccc(NC(=O)c2ccc(S(=O)(=O)C(F)F)cc2)c(OC)c1	none
CCCc1nn(-c2cc(Cl)ccc2OC)c2c1C(=O)CC(C)(C)C2	KCNK3 inh -11 | KCNK3 inh conf 87 | KCNK3 noninduced inactive
Cc1cc(-c2ccccc2)n[nH]1	none
COc1ccc(-n2c(C)nnc2SCC(=O)N2CCOCC2)cc1	none
COc1cccc2[nH]c3c(N4CCc5ccccc5C4)ncnc3c12	none (no result: KCNK3 inh)
CCCOC(=O)/C(=C\C=C\c1ccccc1)NC(=O)c1ccccc1	KCNK3 inh -10 | KCNK3 inh conf 147 | KCNK3 noninduced 0.15
O=C1c2cccc3cccc(c23)C(=O)N1CC1CCN(CC(O)COc2ccc3ccccc3c2)CC1 (stereo unspecified)	KCNK3 inh -9.86 | KCNK3 inh conf 101.3 | KCNK3 noninduced 0.15
CCNC(=S)N1CCc2cc(OC)c(OC)cc2C1COc1ccc(F)cc1 (stereo unspecified)	KCNK3 inh -8.7 | KCNK3 inh conf 102 | KCNK3 noninduced inactive
S=C1NCCOCCNC(=S)NCCOCCOCCN1	none
Cc1ccc(OCCn2cc(C#N)c3ccccc32)cc1	KCNK3 inh -9.5 | KCNK3 inh conf 100.7 | KCNK3 noninduced 0.152
Cc1sc2nc(SCC(=O)c3cccs3)n(Cc3ccco3)c(=O)c2c1C	KCNK3 inh -9.4 | KCNK3 inh conf 106 | KCNK3 noninduced inactive
COc1ccc(C(=O)OCC(=O)N2CCC(C)CC2)cc1S(=O)(=O)N1CCOCC1	none (no result: Kir21 block, KCNQ1 pot, hERG protect, KCNK9 block, KCNQ1 block)
COc1ccc(CC(=O)Nc2nc(-c3ccc(F)c(F)c3)cs2)cc1	none
O=C(/C=C\Nc1ccccc1Br)c1ccc2c(c1)OCO2	KCNK3 inh -11.8 | KCNK3 inh conf 118.0 | KCNK3 noninduced inactive
COc1ccc(OC)c(C2NC(=O)N(C)C(C)=C2C(=O)OCc2ccccc2)c1 (stereo unspecified)	KCNK3 inh -9.28 | KCNK3 inh conf 140.7 | KCNK3 noninduced 0.105
C=CCn1c(-c2ccccc2)cc(SC)c(C#N)c1=O	KCNK3 inh -9.5 | KCNK3 inh conf 84 | KCNK3 noninduced inactive
Cc1ccc(NNC(=O)C(O)(c2cccc(C(F)(F)F)c2)c2cccc(C(F)(F)F)c2)cc1	none
C[C@H](CO)N1C[C@H](C)[C@@H](CN(C)Cc2ccc(Cl)c(Cl)c2)Oc2c(NS(=O)(=O)c3cccs3)cccc2C1=O	KCNK3 inh -14 (no result: Kir21 block, KCNQ1 pot, hERG protect, KCNK9 block, KCNQ1 block) | KCNK3 inh conf 127 | KCNK3 noninduced 0.14
O=C(COC(=O)c1ccccc1-c1ccccc1[N+](=O)[O-])c1ccccc1	KCNK3 inh -11 | KCNK3 inh conf 92 | KCNK3 noninduced inactive
Cc1ccc(N(CC(=O)NCc2ccc(Cl)cc2)S(C)(=O)=O)cc1	none
CCc1nnc(SCC(=O)Nc2ccccc2)n1CC1CCCO1 (stereo unspecified)	KCNK3 inh -8.7 | KCNK3 inh conf 79 | KCNK3 noninduced 0.16
COc1ccc(OC)c(-c2csc(NC(=O)c3ccc4c(c3)OCO4)n2)c1	KCNK3 inh -9.28 | KCNK3 inh conf 91.7 | KCNK3 noninduced inactive
C#CCOCCOCCOCCNc1nc(N2CCN(C(=O)[C@H]([C@@H](C)CC)n3cc([C@@H](N)Cc4ccc(O)cc4)nn3)CC2)nc(N2CCN(C(=O)[C@H](CCCCN)n3cc([C@@H](N)CO)nn3)CC2)n1	none (no result: KCNK3 inh)
CCC(=O)Nc1ccc(C(=O)NNC(=O)COc2cc(C)ccc2C)cc1	none
Cc1ccc(Cl)cc1N1CCN(S(=O)(=O)c2cnc[nH]2)CC1	none
COC(=O)NCc1ccc2c(c1)OCO2	none
CCOc1ccc(CCNC(=O)Cn2nc(C)c3c(C)n(-c4ccccc4)nc3c2=O)cc1OCC	none
CCOC(=O)CSc1nc2c(c(-c3ccc(C)o3)c1C#N)CCCC2	KCNK3 inh -9.3 | KCNK3 inh conf 98 | KCNK3 noninduced inactive

From PubChem BioAssay
